Test results taken from ChEMBL document CHEMBL4251645, “Synthesis of C3-Neoglycosides of digoxigenin and their anticancer activities” (2018).
Activity calls are given as the source filed them. The calls are words filed in the database; no cut-off is given here.

Experiments:
NCI-H460 [1] = experiment: Induction of Nur77 protein expression in human NCI-H460 cells at 20 nM after 3 hrs by Western blot assay; format: functional, cell-based
How it was run: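 NIH-H460 cells exposed to 20 nM glycoside for 3 h and lysed. Equal lysate amounts run on 8% SDS-PAGE and blotted to PVDF, then blocked in 5% milk/TBST for 1 h. Anti-Nur77 (1:1000) applied overnight at 4 °C, secondary antibody for 1 h, ECL detection. β-actin (1:10000) reprobe served as loading control.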

[2] = molecular target: Nuclear receptor subfamily 4immunitygroup A member 1 (Homo sapiens) (UniProt P22736); experiment: Induction of Nur77 protein translocation from nucleus to cytoplasm in human NCI-H460 cells at 20 nM by DAPI staining based immunofluorescence microscopic method; format: cell-based; details: TDE = time-dependent effect
Chain of Nuclear receptor subfamily 4immunitygroup A member 1 (Homo sapiens) (P22736 whole entry): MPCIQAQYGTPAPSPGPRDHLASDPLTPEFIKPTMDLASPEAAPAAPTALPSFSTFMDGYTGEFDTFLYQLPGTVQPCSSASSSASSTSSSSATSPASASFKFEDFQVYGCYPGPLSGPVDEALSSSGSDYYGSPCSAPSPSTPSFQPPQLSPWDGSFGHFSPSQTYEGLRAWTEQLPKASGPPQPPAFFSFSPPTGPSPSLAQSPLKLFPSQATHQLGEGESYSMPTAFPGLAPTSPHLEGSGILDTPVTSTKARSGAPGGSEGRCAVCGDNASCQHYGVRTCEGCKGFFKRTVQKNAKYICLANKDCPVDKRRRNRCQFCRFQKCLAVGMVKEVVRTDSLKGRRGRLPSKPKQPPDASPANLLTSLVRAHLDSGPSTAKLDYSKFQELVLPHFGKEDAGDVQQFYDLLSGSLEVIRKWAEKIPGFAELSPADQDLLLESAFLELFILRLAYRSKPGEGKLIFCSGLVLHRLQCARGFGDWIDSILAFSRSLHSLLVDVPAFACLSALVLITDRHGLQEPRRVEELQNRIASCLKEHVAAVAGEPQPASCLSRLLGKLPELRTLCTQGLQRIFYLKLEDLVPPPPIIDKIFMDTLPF
How it was run: (§1)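 NIH-H460 cells given 20 nM glycoside for 3, 6 and 9 h. Cells permeabilized with 0.1% Triton X-100 for 15 min and blocked in 1% BSA for 30 min. Anti-Nur77 applied at 37 °C for 1 h, then Cy3 anti-rabbit IgG for 30 min at room temperature. DAPI stained nuclei; confocal imaging scored Nur77 nuclear versus cytoplasmic location.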

NCI-H460 [3] = experiment: Induction of apoptosis in human NCI-H460 cells assessed as necrotic cells at 20 nM after 12 hrs by Annexin V-FITC/propidium iodide staining based flow cytometry (reference value: 0.93%); format: functional
How it was run: (§2)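 NIH-H460 cells seeded at 1 × 10^5/well and given 20 nM glycoside for 12 h. Cells trypsinized, spun at 1,500 rpm for 5 min and resuspended in Annexin V binding buffer. Annexin V-FITC stain for 15 min, then propidium iodide for 5 min. Populations quantified by FACS Calibur flow cytometry.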

NCI-H460 [4] = experiment: Induction of apoptosis in human NCI-H460 cells assessed as live cells at 20 nM after 12 hrs by Annexin V-FITC/propidium iodide staining based flow cytometry (reference value: 91.81%); format: functional; how it was run: as §2
NCI-H460 [5] = experiment: Induction of apoptosis in human NCI-H460 cells assessed as late apoptotic cells at 20 nM after 12 hrs by Annexin V-FITC/propidium iodide staining based flow cytometry (reference value: 2.54%); format: functional; how it was run: as §2
NCI-H460 [6] = experiment: Induction of apoptosis in human NCI-H460 cells assessed as early apoptotic cells at 20 nM after 12 hrs by Annexin V-FITC/propidium iodide staining based flow cytometry (reference value: 4.72%); format: functional; how it was run: as §2
[7] = molecular target: Nuclear receptor subfamily 4immunitygroup A member 1 (Homo sapiens) (UniProt P22736); experiment: Induction of Nur77 protein translocation from nucleus to cytoplasm in human NCI-H460 cells at 20 nM after 9 hrs by DAPI staining based immunofluorescence microscopic method; format: cell-based; how it was run: as §1
NCI-H460 [8] = experiment: Cytotoxicity against human NCI-H460 cells assessed as reduction in cell viability at 50 nM after 48 hrs by MTT assay; format: functional, cell-based
How it was run: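 NIH-H460 cells (ATCC; RPMI 1640, 10% FBS, L-glutamine, penicillin/streptomycin) seeded at 3 × 10^3/well, then given medium with 50 nM glycoside for 48 h. MTT ([…]) added for 4 h at 37 °C, formazan dissolved in DMSO, absorbance at 560 nm.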

NCI-H460 [9] = experiment: Induction of apoptosis in human NCI-H460 cells assessed as early apoptotic cells after 12 hrs by Annexin V-FITC/propidium iodide staining based flow cytometry (reference value: 4.72%); format: functional
NCI-H460 [10] = experiment: Induction of apoptosis in human NCI-H460 cells assessed as necrotic cells after 12 hrs by Annexin V-FITC/propidium iodide staining based flow cytometry (reference value: 0.93%); format: functional
NCI-H460 [11] = experiment: Induction of apoptosis in human NCI-H460 cells assessed as late apoptotic cells after 12 hrs by Annexin V-FITC/propidium iodide staining based flow cytometry (reference value: 2.54%); format: functional
NCI-H460 [12] = experiment: Induction of apoptosis in human NCI-H460 cells assessed as live cells after 12 hrs by Annexin V-FITC/propidium iodide staining based flow cytometry (reference value: 91.81%); format: functional

`C[C@]12CC[C@@H](O)C[C@H]1CC[C@@H]1[C@@H]2C[C@@H](O)[C@]2(C)[C@@H](C3=CC(=O)OC3)CC[C@]12O` was tested, and the Activity (NCI-H460 [1]) was “Active”.

`C[C@@H]1OC(O[C@H]2CC[C@@]3(C)[C@H](CC[C@@H]4[C@@H]3C[C@@H](O)[C@]3(C)[C@@H](C5=CC(=O)OC5)CC[C@]43O)C2)[C@H](O)[C@H](O)[C@H]1O` (stereo not given in full) was tested, and the Activity [2] was “Tde”, the Activity (NCI-H460 [3]) was 1.55% and the Activity (NCI-H460 [4]) was 83.59%. The Activity (NCI-H460 [5]) was 5.5%, the Activity (NCI-H460 [6]) was 9.35% and the Activity [7] was “Active”. For the same molecule, the Activity (NCI-H460 [1]) was “Active” and the Activity (NCI-H460 [8]) was “Active”.

For `C[C@@H]1OC(O[C@H]2CC[C@@]3(C)[C@H](CC[C@@H]4[C@@H]3C[C@@H](O)[C@]3(C)[C@@H](C5=CC(=O)OC5)CC[C@]43O)C2)[C@@H](O)[C@H](O)[C@@H]1O` (stereo not given in full), the Activity [2] was “Tde”, the Activity (NCI-H460 [3]) was 4.21% and the Activity (NCI-H460 [4]) was 61.75%. The Activity (NCI-H460 [5]) was 9.01%, the Activity (NCI-H460 [6]) was 25.02% and the Activity [7] was “Active”. The Activity (NCI-H460 [1]) was “Active” and the Activity (NCI-H460 [8]) was “Active”.

With `C[C@]12CC[C@@H](OC3O[C@H](CO)[C@@H](O)[C@H](O)[C@@H]3O)C[C@H]1CC[C@@H]1[C@@H]2C[C@@H](O)[C@]2(C)[C@@H](C3=CC(=O)OC3)CC[C@]12O` (stereo not given in full) the Activity (NCI-H460 [1]) was “Active”.

In the case of `C[C@]12CC[C@H](OC3O[C@H](CO)[C@@H](O[C@@H]4O[C@H](CO)[C@H](O)[C@H](O)[C@H]4O)[C@H](O)[C@H]3O)C[C@H]1CC[C@@H]1[C@@H]2C[C@@H](O)[C@]2(C)[C@@H](C3=CC(=O)OC3)CC[C@]12O` (stereo not given in full), the Activity (NCI-H460 [1]) is reported as “Active”.

In the case of `C[C@]12CC[C@H](OC3O[C@H](CO)[C@H](O)[C@H](O)[C@H]3O)C[C@H]1CC[C@@H]1[C@@H]2C[C@@H](O)[C@]2(C)[C@@H](C3=CC(=O)OC3)CC[C@]12O` (stereo not given in full), the Activity (NCI-H460 [1]) is reported as “Active”.

`C[C@H]1O[C@@H](O[C@H]2[C@@H](O)C[C@H](O[C@H]3[C@@H](O)C[C@H](O[C@H]4CC[C@@]5(C)[C@H](CC[C@@H]6[C@@H]5C[C@@H](O)[C@]5(C)[C@@H](C7=CC(=O)OC7)CC[C@]65O)C4)O[C@@H]3C)O[C@@H]2C)C[C@H](O)[C@@H]1O` [DIGOXIN] showed an Activity (NCI-H460 [9]) of 4.06%, an Activity (NCI-H460 [10]) of 0.6% and an Activity (NCI-H460 [11]) of 4.64%. It also gave an Activity (NCI-H460 [12]) of 90.71%.

For `C[C@]12CC[C@H](OC3O[C@H](CO)[C@@H](O)[C@H](O)[C@H]3O)C[C@H]1CC[C@@H]1[C@@H]2C[C@@H](O)[C@]2(C)[C@@H](C3=CC(=O)OC3)CC[C@]12O` (stereo not given in full), the Activity (NCI-H460 [8]) was “Active”.

With `C[C@]12CC[C@H](OC3O[C@H](CO)[C@@H](O[C@@H]4O[C@H](CO)[C@@H](O)[C@H](O)[C@H]4O)[C@H](O)[C@H]3O)C[C@H]1CC[C@@H]1[C@@H]2C[C@@H](O)[C@]2(C)[C@@H](C3=CC(=O)OC3)CC[C@]12O` (stereo not given in full) the Activity (NCI-H460 [1]) was “Active”.

In the case of `C[C@]12CC[C@H](OC3OC[C@@H](O)[C@@H](O)[C@H]3O)C[C@H]1CC[C@@H]1[C@@H]2C[C@@H](O)[C@]2(C)[C@@H](C3=CC(=O)OC3)CC[C@]12O` (stereo not given in full), the Activity [2] is reported as “Tde”, the Activity (NCI-H460 [3]) is reported as 1.24% and the Activity (NCI-H460 [4]) is reported as 83.97%. For the same molecule, the Activity (NCI-H460 [5]) was 4.58%, the Activity (NCI-H460 [6]) was 10.21% and the Activity [7] was “Active”. For the same molecule, the Activity (NCI-H460 [1]) was “Active” and the Activity (NCI-H460 [8]) was “Active”.

For `C[C@H]1O[C@@H](O[C@H]2[C@@H](O)CC(O[C@H]3CC[C@@]4(C)[C@H](CC[C@@H]5[C@@H]4C[C@@H](O)[C@]4(C)[C@@H](C6=CC(=O)OC6)CC[C@]54O)C3)O[C@@H]2C)C[C@H](O)[C@@H]1O` (stereo not given in full), the Activity (NCI-H460 [1]) was “Active”.
